Measured values from ChEMBL document CHEMBL4334424, “The winding road of the uvaretin class of natural products: from total synthesis to bioactive agent discovery” (Medchemcomm, 2019).
pIC50: −log10 of the molar value.

Experiments:
MIA PaCa-2 [1] = experiment: Cytotoxicity against human MIAPaCa2 cells assessed as cell viability at 5 uM incubated for 72 hrs in presence of 100 uM 6TP by alamar blue assay (reference value: 30.7 %); format: functional
Method in brief: (§1)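 Combination assay in 96-well plates with 100 μL final volume and 1% DMSO. Two test-compound concentrations were crossed with five 6TP concentrations, then cells were added (4000/well adherent, 7000/well suspension). Plates ran 72 h at 37 °C, 5% CO2, with Alamar Blue viability read-out and ≥3 independent experiments. Combination index was calculated by the Chou–Talalay method.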

MIA PaCa-2 [2] = experiment: Cytotoxicity against human MIAPaCa2 cells assessed as cell viability at 2.5 uM incubated for 72 hrs by alamar blue assay (reference value: 0 %); format: functional; conditions: MIA PaCa-2, 72 h, read-out: Activity; method in brief: as §1
REH [3] = experiment: Cytotoxicity against human REH cells assessed as combinational index at 2.5 uM incubated for 72 hrs in presence of 25 uM 6TP by alamar blue assay; format: functional; method in brief: as §1
U-937 = experiment: Cytotoxicity against human U937 cells assessed as reduction in cell viability incubated for 72 hrs by alamar blue assay; format: functional, cell-based; conditions: U-937, 72 h
Method in brief: (§2)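 Suspension cells (2200/well, 384-well) were added directly onto compound in media with no attachment period. Compounds spanned 31.6 nM–200 μM in triplicate, with 72 h exposure at 37 °C, 5% CO2. Alamar Blue was added for the last 3 h and fluorescence read (ex 560/em 590 nm). IC50 came from ≥3 independent experiments.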

MIA PaCa-2 [4] = experiment: Cytotoxicity against human MIAPaCa2 cells assessed as combinational index at 5 uM incubated for 72 hrs in presence of 25 uM 6TP by alamar blue assay; format: functional; method in brief: as §1
MIA PaCa-2 [5] = experiment: Cytotoxicity against human MIAPaCa2 cells assessed as cell viability at 2.5 uM incubated for 72 hrs in presence of 10 uM 6TP by alamar blue assay (reference value: 6.9 %); format: functional; method in brief: as §1
REH [6] = experiment: Cytotoxicity against human REH cells assessed as cell viability at 2.5 uM incubated for 72 hrs in presence of 25 uM 6TP by alamar blue assay (reference value: 12.2 %); format: functional; method in brief: as §1
MIA PaCa-2 [7] = experiment: Cytotoxicity against human MIAPaCa2 cells assessed as combinational index at 5 uM incubated for 72 hrs in presence of 100 uM 6TP by alamar blue assay; format: functional; method in brief: as §1
REH [8] = experiment: Cytotoxicity against human REH cells assessed as combinational index at 2.5 uM incubated for 72 hrs in presence of 50 uM 6TP by alamar blue assay; format: functional; method in brief: as §1
MIA PaCa-2 [9] = experiment: Cytotoxicity against human MIAPaCa2 cells assessed as cell viability at 2.5 uM incubated for 72 hrs in presence of 25 uM 6TP by alamar blue assay (reference value: 6.4 %); format: functional; method in brief: as §1
MIA PaCa-2 [10] = experiment: Cytotoxicity against human MIAPaCa2 cells assessed as combinational index at 5 uM incubated for 72 hrs in presence of 200 uM 6TP by alamar blue assay; format: functional; method in brief: as §1
REH [11] = experiment: Cytotoxicity against human REH cells assessed as combinational index at 5 uM incubated for 72 hrs in presence of 25 uM 6TP by alamar blue assay; format: functional; method in brief: as §1
MIA PaCa-2 [12] = experiment: Cytotoxicity against human MIAPaCa2 cells assessed as combinational index at 2.5 uM incubated for 72 hrs in presence of 100 uM 6TP by alamar blue assay; format: functional; method in brief: as §1
MIA PaCa-2 [13] = experiment: Cytotoxicity against human MIAPaCa2 cells assessed as reduction in cell viability incubated for 72 hrs by alamar blue assay; format: functional, cell-based; conditions: MIA PaCa-2, 72 h
Method in brief: (§3)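 Adherent cells were seeded at 1500 cells/well in 384-well plates and allowed 2–3 h to attach. Compounds in DMSO, diluted in media over 31.6 nM–200 μM, were tested in triplicate for 72 h continuous exposure at 37 °C, 5% CO2. Alamar Blue was added for the final 3 h and fluorescence read (ex 560/em 590 nm). IC50 was fitted from ≥3 independent experiments.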

MIA PaCa-2 [14] = experiment: Cytotoxicity against human MIAPaCa2 cells assessed as cell viability at 5 uM incubated for 72 hrs in presence of 10 uM 6TP by alamar blue assay (reference value: 6.9 %); format: functional; method in brief: as §1
MIA PaCa-2 [15] = experiment: Cytotoxicity against human MIAPaCa2 cells assessed as cell viability at 2.5 uM incubated for 72 hrs in presence of 50 uM 6TP by alamar blue assay (reference value: 13.8 %); format: functional; method in brief: as §1
REH [16] = experiment: Cytotoxicity against human REH cells assessed as reduction in cell viability incubated for 72 hrs by alamar blue assay; format: functional, cell-based; method in brief: as §2
REH [17] = experiment: Cytotoxicity against human REH cells assessed as combinational index at 5 uM incubated for 72 hrs in presence of 50 uM 6TP by alamar blue assay; format: functional; method in brief: as §1
MIA PaCa-2 [18] = experiment: Cytotoxicity against human MIAPaCa2 cells assessed as cell viability at 5 uM incubated for 72 hrs in presence of 25 uM 6TP by alamar blue assay (reference value: 6.4 %); format: functional; method in brief: as §1
REH [19] = experiment: Cytotoxicity against human REH cells assessed as combinational index at 5 uM incubated for 72 hrs in presence of 200 uM 6TP by alamar blue assay; format: functional; method in brief: as §1
HCT-116 = experiment: Cytotoxicity against human HCT116 cells assessed as reduction in cell viability incubated for 72 hrs by alamar blue assay; format: functional, cell-based; conditions: HCT-116, 72 h; method in brief: as §3
REH [20] = experiment: Cytotoxicity against human REH cells assessed as cell viability at 2.5 uM incubated for 72 hrs in presence of 50 uM 6TP by alamar blue assay (reference value: 21.9 %); format: functional; method in brief: as §1
REH [21] = experiment: Cytotoxicity against human REH cells assessed as cell viability at 2.5 uM incubated for 72 hrs in presence of 10 uM 6TP by alamar blue assay (reference value: 10.8 %); format: functional; method in brief: as §1
REH [22] = experiment: Cytotoxicity against human REH cells assessed as cell viability at 5 uM incubated for 72 hrs by alamar blue assay (reference value: 0 %); format: functional; conditions: read-out: Activity; method in brief: as §1
REH [23] = experiment: Cytotoxicity against human REH cells assessed as cell viability at 5 uM incubated for 72 hrs in presence of 25 uM 6TP by alamar blue assay (reference value: 12.2 %); format: functional; method in brief: as §1
MIA PaCa-2 [24] = experiment: Cytotoxicity against human MIAPaCa2 cells assessed as cell viability at 5 uM incubated for 72 hrs in presence of 50 uM 6TP by alamar blue assay (reference value: 13.8 %); format: functional; method in brief: as §1
REH [25] = experiment: Cytotoxicity against human REH cells assessed as combinational index at 2.5 uM incubated for 72 hrs in presence of 200 uM 6TP by alamar blue assay; format: functional; method in brief: as §1
REH [26] = experiment: Cytotoxicity against human REH cells assessed as cell viability at 5 uM incubated for 72 hrs in presence of 10 uM 6TP by alamar blue assay (reference value: 10.8 %); format: functional; method in brief: as §1
MIA PaCa-2 [27] = experiment: Cytotoxicity against human MIAPaCa2 cells assessed as combinational index at 2.5 uM incubated for 72 hrs in presence of 200 uM 6TP by alamar blue assay; format: functional; method in brief: as §1
MIA PaCa-2 [28] = experiment: Cytotoxicity against human MIAPaCa2 cells assessed as cell viability at 2.5 uM incubated for 72 hrs in presence of 100 uM 6TP by alamar blue assay (reference value: 30.7 %); format: functional; method in brief: as §1
REH [29] = experiment: Cytotoxicity against human REH cells assessed as cell viability at 5 uM incubated for 72 hrs in presence of 50 uM 6TP by alamar blue assay (reference value: 21.9 %); format: functional; method in brief: as §1
REH [30] = experiment: Cytotoxicity against human REH cells assessed as cell viability at 2.5 uM incubated for 72 hrs in presence of 100 uM 6TP by alamar blue assay (reference value: 49.5 %); format: functional; method in brief: as §1
MIA PaCa-2 [31] = experiment: Cytotoxicity against human MIAPaCa2 cells assessed as combinational index at 2.5 uM incubated for 72 hrs in presence of 25 uM 6TP by alamar blue assay; format: functional; method in brief: as §1
REH [32] = experiment: Cytotoxicity against human REH cells assessed as combinational index at 2.5 uM incubated for 72 hrs in presence of 100 uM 6TP by alamar blue assay; format: functional; method in brief: as §1
REH [33] = experiment: Cytotoxicity against human REH cells assessed as cell viability at 2.5 uM incubated for 72 hrs by alamar blue assay (reference value: 0 %); format: functional; conditions: read-out: Activity; method in brief: as §1
MIA PaCa-2 [34] = experiment: Cytotoxicity against human MIAPaCa2 cells assessed as combinational index at 5 uM incubated for 72 hrs in presence of 50 uM 6TP by alamar blue assay; format: functional; method in brief: as §1
A549 = experiment: Cytotoxicity against human A549 cells assessed as reduction in cell viability incubated for 72 hrs by alamar blue assay; format: functional, cell-based; conditions: A549, 72 h; method in brief: as §3
MIA PaCa-2 [35] = experiment: Cytotoxicity against human MIAPaCa2 cells assessed as cell viability at 5 uM incubated for 72 hrs by alamar blue assay (reference value: 0 %); format: functional; conditions: MIA PaCa-2, 72 h, read-out: Activity; method in brief: as §1
HeLa = experiment: Cytotoxicity against human HeLa cells assessed as reduction in cell viability incubated for 72 hrs by alamar blue assay; format: functional, cell-based; method in brief: as §3
REH [36] = experiment: Cytotoxicity against human REH cells assessed as combinational index at 5 uM incubated for 72 hrs in presence of 100 uM 6TP by alamar blue assay; format: functional; method in brief: as §1
REH [37] = experiment: Cytotoxicity against human REH cells assessed as cell viability at 5 uM incubated for 72 hrs in presence of 100 uM 6TP by alamar blue assay (reference value: 49.5 %); format: functional; method in brief: as §1
MIA PaCa-2 [38] = experiment: Cytotoxicity against human MIAPaCa2 cells assessed as combinational index at 2.5 uM incubated for 72 hrs in presence of 50 uM 6TP by alamar blue assay; format: functional; method in brief: as §1

COCOc1cc(OC)c(C(=O)/C=C/c2ccccc2)c(OCOC)c1
Activity (MIA PaCa-2 [1]): 61.2% | viability at 2.5 µM (MIA PaCa-2 [2]): 10.2% | CI (REH [3]): 0.81 | pIC50 (U-937): 5.23 | CI (MIA PaCa-2 [4]): 0.55 | Activity (MIA PaCa-2 [5]): 16.5% | Activity (REH [6]): 13.5% | CI (MIA PaCa-2 [7]): 0.36 | CI (REH [8]): 1.36 | Activity (MIA PaCa-2 [9]): 18.6% | CI (MIA PaCa-2 [10]): 0.19 | CI (REH [11]): 0.67 | CI (MIA PaCa-2 [12]): 0.72 | pIC50 (MIA PaCa-2 [13]): 5.66 | Activity (MIA PaCa-2 [14]): 25.4% | Activity (MIA PaCa-2 [15]): 25.1% | pIC50 (REH [16]): 5.04 | CI (REH [17]): 0.84 | Activity (MIA PaCa-2 [18]): 30% | CI (REH [19]): 0.64 | pIC50 (HCT-116): < 4.70 | Activity (REH [20]): 22.1% | Activity (REH [21]): 11.1% | viability at 5 µM (REH [22]): 9% | Activity (REH [23]): 19.1% | Activity (MIA PaCa-2 [24]): 40.8% | CI (REH [25]): 0.63 | Activity (REH [26]): 12.7% | CI (MIA PaCa-2 [27]): 0.31 | Activity (MIA PaCa-2 [28]): 49.1% | Activity (REH [29]): 26.1% | Activity (REH [30]): 51% | CI (MIA PaCa-2 [31]): 0.67 | CI (REH [32]): 1.36 | viability at 2.5 µM (REH [33]): 8.1% | CI (MIA PaCa-2 [34]): 0.51 | pIC50 (A549): 5.38 | viability at 5 µM (MIA PaCa-2 [35]): 16.2% | pIC50 (HeLa): 5.01 | CI (REH [36]): 1.06 | Activity (REH [37]): 51% | CI (MIA PaCa-2 [38]): 0.79
